Laboratory results reported in ChEMBL document CHEMBL3407461 (J Med Chem, 2014).

Key:
[1] = molecular target: T1, Adenosine receptor A1 (Homo sapiens) (UniProt P30542); assay: Displacement of [3H]R-PIA from human recombinant A1 adenosine receptor expressed in CHO cells at 10 uM after 60 mins by liquid scintillation counting; format: cell-based
T1 sequence (whole entry): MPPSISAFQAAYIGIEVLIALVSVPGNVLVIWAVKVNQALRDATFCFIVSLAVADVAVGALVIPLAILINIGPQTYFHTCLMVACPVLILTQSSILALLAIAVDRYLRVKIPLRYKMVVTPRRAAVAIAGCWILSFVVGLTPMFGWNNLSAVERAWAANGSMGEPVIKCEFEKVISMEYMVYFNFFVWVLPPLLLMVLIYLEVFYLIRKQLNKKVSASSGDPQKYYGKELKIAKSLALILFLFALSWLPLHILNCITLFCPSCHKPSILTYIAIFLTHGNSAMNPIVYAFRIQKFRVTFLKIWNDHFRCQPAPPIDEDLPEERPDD

Mus musculus [2] = assay: Antinociceptive activity in chronic constriction injury neutropathic pain CD-1 mouse model assessed as time for peak protection at 3 umol/kg, po; format: functional
Summary of the method: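 Male CD-1 mice (25−30 g), chronic constriction injury of left sciatic nerve (Bennett model) under isoflurane. Dosed by gavage (3 μmol/kg, 0.2 mL) at peak mechano-allodynia on day 7; vehicle 10% DMSO in 0.5% methylcellulose. Paw withdrawal threshold (g) measured on the ipsilateral hind paw from 30 min to 5 h post dose. Expressed as % reversal, mean ± SEM over n animals.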

Mus musculus [3] = assay: Antinociceptive activity in chronic constriction injury neutropathic pain CD-1 mouse model assessed as maximum protection on ipsilateral hind paw at 3 umol/kg, po after 30 mins to 5 hrs post dose relative to control; format: functional; conditions: CD-1, po
Mus musculus [4] = assay: Antinociceptive activity in chronic constriction injury neutropathic pain CD-1 mouse model at 3 umol/kg, po after 3 hrs post dose relative to control; format: functional
[5] = molecular target: Adenosine receptor A2a (Homo sapiens) (UniProt P29274); assay: Displacement of [3H]CGS21680 from human recombinant A2A adenosine receptor expressed in HEK293 cells at 10 uM after 60 mins by liquid scintillation counting; format: cell-based
Chain of Adenosine receptor A2a (Homo sapiens) (P29274 whole entry): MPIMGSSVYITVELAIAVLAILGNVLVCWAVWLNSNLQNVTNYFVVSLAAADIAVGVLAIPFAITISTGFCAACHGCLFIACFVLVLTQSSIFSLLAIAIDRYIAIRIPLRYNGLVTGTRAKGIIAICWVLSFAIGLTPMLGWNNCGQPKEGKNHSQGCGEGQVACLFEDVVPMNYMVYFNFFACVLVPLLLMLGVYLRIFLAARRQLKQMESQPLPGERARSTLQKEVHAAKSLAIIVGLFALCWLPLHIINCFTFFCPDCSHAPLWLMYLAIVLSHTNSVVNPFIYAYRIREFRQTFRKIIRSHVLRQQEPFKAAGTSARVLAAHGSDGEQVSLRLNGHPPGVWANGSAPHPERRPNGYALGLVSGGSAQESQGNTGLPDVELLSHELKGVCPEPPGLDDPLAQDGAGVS

CNC(=O)[C@@]12C[C@@H]1[C@@H](n1cnc3c(NC)nc(C#Cc4ccccc4)nc31)[C@H](O)[C@@H]2O
inhibition [1]: 18% | Time (Mus musculus [2]): 0.5 h | Emax at 3 µmol/kg (Mus musculus [3]): 44.1% | Activity (Mus musculus [4]): 5%

CNC(=O)[C@@]12C[C@@H]1[C@@H](n1cnc3c(NC)nc(C#Cc4ccccn4)nc31)[C@H](O)[C@@H]2O
inhibition [1]: 13% | Time (Mus musculus [2]): 0.5 h | Emax at 3 µmol/kg (Mus musculus [3]): 31.8% | Activity (Mus musculus [4]): 0%

CNC(=O)[C@@]12C[C@@H]1[C@@H](n1cnc3c(NC)nc(C#CC4CCCCC4)nc31)[C@H](O)[C@@H]2O
inhibition [1]: 15% | inhibition [5]: 45% | Time (Mus musculus [2]): 1 h | Emax at 3 µmol/kg (Mus musculus [3]): 64.1%

CNC(=O)[C@@]12C[C@@H]1[C@@H](n1cnc3c(NC)nc(C#Cc4ccc(OC)cc4)nc31)[C@H](O)[C@@H]2O
inhibition [1]: 10% | inhibition [5]: 24% | Time (Mus musculus [2]): 0.5 h

CNC(=O)[C@H]1O[C@@H](n2cnc3c(NCc4cccc(I)c4)ncnc32)[C@H](O)[C@@H]1O [IB-MECA]
Time (Mus musculus [2]): 1 h | Emax at 3 µmol/kg (Mus musculus [3]): 94.1% | Activity (Mus musculus [4]): 38.7%

CNC(=O)[C@@]12C[C@@H]1[C@@H](n1cnc3c(NC)nc(C#Cc4ccncc4)nc31)[C@H](O)[C@@H]2O
inhibition [1]: 15% | inhibition [5]: 2% | Time (Mus musculus [2]): 1 h

CNC(=O)[C@@]12C[C@@H]1[C@@H](n1cnc3c(NC)nc(C#Cc4cc5ccccc5o4)nc31)[C@H](O)[C@@H]2O
inhibition [1]: 13% | inhibition [5]: 18% | Time (Mus musculus [2]): 1 h | Emax at 3 µmol/kg (Mus musculus [3]): 87.4%

CNC(=O)[C@@]12C[C@@H]1[C@@H](n1cnc3c(NC)nc(C#Cc4cc(C)c(C)o4)nc31)[C@H](O)[C@@H]2O
inhibition [1]: 15% | inhibition [5]: 21% | Time (Mus musculus [2]): 1 h

CNC(=O)[C@@]12C[C@@H]1[C@@H](n1cnc3c(NC)nc(C#Cc4cccnn4)nc31)[C@H](O)[C@@H]2O
inhibition [1]: 11% | inhibition [5]: 13% | Time (Mus musculus [2]): 0.5 h

CNC(=O)[C@@]12C[C@@H]1[C@@H](n1cnc3c(NC)nc(C#Cc4ccccc4OC)nc31)[C@H](O)[C@@H]2O
inhibition [1]: 12% | inhibition [5]: 20% | Time (Mus musculus [2]): 1 h | Emax at 3 µmol/kg (Mus musculus [3]): 64.3%

CNC(=O)[C@@]12C[C@@H]1[C@@H](n1cnc3c(NC)nc(C#Cc4cccc(C(F)(F)F)c4)nc31)C(O)C2O (single isomer, unassigned)
inhibition [1]: 10% | inhibition [5]: 12% | Time (Mus musculus [2]): 0.5 h

CNC(=O)[C@@]12C[C@@H]1[C@@H](n1cnc3c(NC)nc(C#Cc4ccsc4)nc31)[C@H](O)[C@@H]2O
inhibition [1]: 11% | inhibition [5]: 3% | Time (Mus musculus [2]): 0.5 h

CNC(=O)[C@@]12C[C@@H]1[C@@H](n1cnc3c(NC)nc(C#Cc4cccnc4)nc31)[C@H](O)[C@@H]2O
inhibition [1]: 16% | inhibition [5]: 12% | Time (Mus musculus [2]): 0.5 h

CNC(=O)[C@@]12C[C@@H]1[C@@H](n1cnc3c(NC)nc(C#Cc4ncccn4)nc31)[C@H](O)[C@@H]2O
inhibition [1]: 25% | inhibition [5]: 27% | Time (Mus musculus [2]): 0.5 h | Emax at 3 µmol/kg (Mus musculus [3]): 92.3%

CNC(=O)[C@@]12C[C@@H]1[C@@H](n1cnc3c(NC)nc(C#Cc4cccc(OC)c4)nc31)[C@H](O)[C@@H]2O
inhibition [1]: 8% | inhibition [5]: 26% | Time (Mus musculus [2]): 0.5 h

CNC(=O)[C@@]12C[C@@H]1[C@@H](n1cnc3c(NC)nc(C#Cc4cc[nH]n4)nc31)[C@H](O)[C@@H]2O
inhibition [1]: 30% | inhibition [5]: 19% | Time (Mus musculus [2]): 0.5 h

CNC(=O)[C@@]12C[C@@H]1[C@@H](n1cnc3c(NC)nc(C#Cc4ccc(CO)cc4)nc31)[C@H](O)[C@@H]2O
inhibition [1]: 16% | inhibition [5]: 11% | Time (Mus musculus [2]): 1 h

CCc1ccc(C#Cc2nc(NC)c3ncn([C@H]4[C@H](O)[C@H](O)[C@]5(C(=O)NC)C[C@H]45)c3n2)o1
inhibition [1]: 18% | inhibition [5]: 4% | Time (Mus musculus [2]): 1 h
